Drawing on ChEMBL document CHEMBL3259629, “Discovery and optimization of piperidyl-1,2,3-triazole ureas as potent, selective, and in vivo-active inhibitors of α/β-hydrolase domain containing 6 (ABHD6)” (J Med Chem, 2013), this text covers inhibition for one compound.

What is called inhibition is the share of the control response that was lost under treatment.

Activity calls are given as the source filed them. The calls are words filed in the database; no cut-off is given here.

In assay [1] the target is T1, Acylamino-acid-releasing enzyme (Mus musculus) (UniProt Q8R146).
T1 sequence (whole entry): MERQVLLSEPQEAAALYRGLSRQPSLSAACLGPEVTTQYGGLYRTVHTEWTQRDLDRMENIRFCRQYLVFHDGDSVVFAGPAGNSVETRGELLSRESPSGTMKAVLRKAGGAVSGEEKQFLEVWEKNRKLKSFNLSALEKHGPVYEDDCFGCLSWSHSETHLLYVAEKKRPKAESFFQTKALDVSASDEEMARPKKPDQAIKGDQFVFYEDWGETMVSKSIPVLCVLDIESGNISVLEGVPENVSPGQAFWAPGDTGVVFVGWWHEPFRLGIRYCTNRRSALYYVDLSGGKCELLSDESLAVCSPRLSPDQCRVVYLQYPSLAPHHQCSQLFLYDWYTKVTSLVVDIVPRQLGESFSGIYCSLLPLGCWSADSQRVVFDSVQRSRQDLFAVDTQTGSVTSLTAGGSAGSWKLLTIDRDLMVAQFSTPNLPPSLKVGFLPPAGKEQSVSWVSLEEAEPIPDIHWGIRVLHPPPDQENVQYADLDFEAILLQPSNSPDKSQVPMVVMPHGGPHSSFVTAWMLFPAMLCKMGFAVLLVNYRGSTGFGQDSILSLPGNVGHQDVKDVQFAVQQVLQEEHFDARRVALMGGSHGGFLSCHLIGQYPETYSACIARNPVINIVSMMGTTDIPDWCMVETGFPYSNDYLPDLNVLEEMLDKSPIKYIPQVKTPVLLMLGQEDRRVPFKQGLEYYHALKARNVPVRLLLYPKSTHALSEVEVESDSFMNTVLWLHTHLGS
Description: Inhibition of FP-rhodamine-labelled recombinant mouse APEH at 10 uM preincubated for 30 mins followed by FP-rhodamine labelling measured after 30 mins by gel-based competitive ABPP assay.

Assay [2] has as its target Acyl-protein thioesterase 2 (Mus musculus) (UniProt Q9WTL7). Description: Inhibition of FP-rhodamine-labelled recombinant mouse LYPLA2 at 10 uM preincubated for 30 mins followed by FP-rhodamine labelling measured after 30 mins by gel-based competitive ABPP assay.
Assay [3] deals with T2, Fatty-acid amide hydrolase 1 (Mus musculus) (UniProt O08914).
T2 sequence (whole entry): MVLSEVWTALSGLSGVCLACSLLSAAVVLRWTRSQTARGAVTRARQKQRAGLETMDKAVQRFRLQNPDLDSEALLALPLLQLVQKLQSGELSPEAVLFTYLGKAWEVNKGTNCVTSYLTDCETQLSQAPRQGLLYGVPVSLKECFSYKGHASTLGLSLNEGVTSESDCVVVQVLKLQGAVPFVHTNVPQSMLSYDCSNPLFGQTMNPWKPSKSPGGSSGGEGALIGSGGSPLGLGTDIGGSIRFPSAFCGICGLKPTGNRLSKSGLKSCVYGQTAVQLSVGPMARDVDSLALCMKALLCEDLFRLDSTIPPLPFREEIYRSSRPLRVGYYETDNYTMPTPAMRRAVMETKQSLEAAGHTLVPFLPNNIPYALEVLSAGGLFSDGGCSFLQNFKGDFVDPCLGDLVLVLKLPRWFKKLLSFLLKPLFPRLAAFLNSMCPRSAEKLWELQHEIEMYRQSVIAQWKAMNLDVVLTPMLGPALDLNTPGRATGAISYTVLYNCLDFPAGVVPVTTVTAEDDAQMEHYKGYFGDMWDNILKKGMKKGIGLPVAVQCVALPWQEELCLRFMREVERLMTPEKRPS
Description: Inhibition of mouse brain FAAH at 10 uM after 30 mins by FP-rhodamine ABPP-based SDS-PAGE analysis relative to control.

The target in assay [4] is Acyl-protein thioesterase 2 (Mus musculus) (UniProt Q9WTL7). Description: Inhibition of FP-rhodamine-labelled recombinant mouse LYPLA2 at 1 uM preincubated for 30 mins followed by FP-rhodamine labelling measured after 30 mins by gel-based competitive ABPP assay.
In assay [5] the target is Acyl-protein thioesterase 1 (Mus musculus) (UniProt P97823). As to the kind of experiment: Inhibition of FP-rhodamine-labelled recombinant mouse LYPLA1 at 10 uM preincubated for 30 mins followed by FP-rhodamine labelling measured after 30 mins by gel-based competitive ABPP assay.
Assay [6] shares this target. Description: Inhibition of FP-rhodamine-labelled recombinant mouse LYPLA1 at 1 uM preincubated for 30 mins followed by FP-rhodamine labelling measured after 30 mins by gel-based competitive ABPP assay.
For assay [7], the target named is T3, Diacylglycerol lipase-beta (Mus musculus) (UniProt Q91WC9).
T3 sequence (whole entry): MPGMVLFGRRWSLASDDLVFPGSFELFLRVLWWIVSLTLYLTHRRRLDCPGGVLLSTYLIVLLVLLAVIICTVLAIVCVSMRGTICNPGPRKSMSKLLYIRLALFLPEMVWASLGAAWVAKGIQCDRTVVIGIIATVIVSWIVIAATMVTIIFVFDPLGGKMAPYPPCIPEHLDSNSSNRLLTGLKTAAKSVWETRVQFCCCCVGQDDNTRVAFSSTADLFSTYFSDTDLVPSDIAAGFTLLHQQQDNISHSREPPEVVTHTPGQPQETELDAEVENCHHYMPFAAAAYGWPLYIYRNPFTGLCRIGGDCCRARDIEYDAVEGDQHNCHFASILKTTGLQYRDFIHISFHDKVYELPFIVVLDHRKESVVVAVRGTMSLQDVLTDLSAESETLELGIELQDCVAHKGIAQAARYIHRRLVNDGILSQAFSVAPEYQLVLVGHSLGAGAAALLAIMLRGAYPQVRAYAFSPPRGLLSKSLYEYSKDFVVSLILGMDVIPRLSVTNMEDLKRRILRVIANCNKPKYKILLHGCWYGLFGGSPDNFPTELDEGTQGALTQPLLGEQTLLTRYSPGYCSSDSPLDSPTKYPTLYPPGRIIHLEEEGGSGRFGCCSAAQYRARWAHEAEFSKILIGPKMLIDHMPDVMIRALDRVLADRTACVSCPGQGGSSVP
As to the kind of experiment: Inhibition of FP-rhodamine-labelled recombinant mouse DAGLbeta expressed in HEK293T cells at 1 uM preincubated for 30 mins followed by FP-rhodamine labelling measured after 30 mins by gel-based competitive ABPP assay. The class given is cell-based. The note with it: HEK-293T. The procedure, abridged: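 Mouse DAGLβ transiently overexpressed in HEK293T. Lysate diluted to 0.3 mg/mL in 50 mM HEPES pH 7.2, 100 mM NaCl, 5 mM CaCl₂, 0.1% Triton X-100, 10% DMSO. Compound preincubated 30 min at 37 °C, then 1 μM probe for 30 min at 37 °C, SDS-PAGE and in-gel fluorescence.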

In assay [8] the target is T4, Monoacylglycerol lipase ABHD6 (Mus musculus) (UniProt Q8R2Y0).
T4 sequence (whole entry): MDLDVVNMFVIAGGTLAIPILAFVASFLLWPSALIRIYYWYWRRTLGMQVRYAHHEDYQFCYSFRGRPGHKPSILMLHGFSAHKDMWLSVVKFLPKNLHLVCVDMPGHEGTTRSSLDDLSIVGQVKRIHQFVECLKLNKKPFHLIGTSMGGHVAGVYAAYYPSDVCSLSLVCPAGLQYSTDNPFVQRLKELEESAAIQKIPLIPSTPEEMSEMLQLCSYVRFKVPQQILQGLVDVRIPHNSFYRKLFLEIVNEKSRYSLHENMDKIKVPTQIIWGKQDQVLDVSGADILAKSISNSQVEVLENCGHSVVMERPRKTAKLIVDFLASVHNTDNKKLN
As to the kind of experiment: Inhibition of ABHD6 in FP-rhodamine-labelled mouse brain membrane at 10 nM preincubated for 30 mins followed by FP-rhodamine labelling measured after 30 mins by gel-based competitive ABPP assay. The class given is tissue-based. The procedure, abridged:
(§1)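 Mouse brain membrane proteome (1 mg/mL) preincubated with compound for 30 min at 37 °C, then labelled with FP-rhodamine or HT-01 (1 μM final) for 30 min at 37 °C. Quenched in SDS loading buffer, run on 10% SDS-PAGE and scanned for in-gel fluorescence. Bands assigned by gel migration.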

Assay [9] addresses T4, Monoacylglycerol lipase ABHD6 (Mus musculus). As to the kind of experiment: Inhibition of ABHD6 in FP-rhodamine-labelled mouse brain membrane at 1 nM preincubated for 30 mins followed by FP-rhodamine labelling measured after 30 mins by gel-based competitive ABPP assay. The class given is tissue-based. The procedure, abridged: as §1
The target of assay [10] is T1, Acylamino-acid-releasing enzyme (Mus musculus). As to the kind of experiment: Inhibition of FP-rhodamine-labelled recombinant mouse APEH at 1 uM preincubated for 30 mins followed by FP-rhodamine labelling measured after 30 mins by gel-based competitive ABPP assay.

Chain of Acyl-protein thioesterase 1 (Mus musculus) (P97823 whole entry): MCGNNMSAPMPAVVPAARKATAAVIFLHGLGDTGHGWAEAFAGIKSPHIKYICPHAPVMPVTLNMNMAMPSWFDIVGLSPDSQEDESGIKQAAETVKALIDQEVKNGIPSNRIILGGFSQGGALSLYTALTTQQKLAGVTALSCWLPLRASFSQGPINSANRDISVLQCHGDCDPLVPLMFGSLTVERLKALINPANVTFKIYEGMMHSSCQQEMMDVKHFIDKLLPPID
Chain of Acyl-protein thioesterase 2 (Mus musculus) (Q9WTL7 whole entry): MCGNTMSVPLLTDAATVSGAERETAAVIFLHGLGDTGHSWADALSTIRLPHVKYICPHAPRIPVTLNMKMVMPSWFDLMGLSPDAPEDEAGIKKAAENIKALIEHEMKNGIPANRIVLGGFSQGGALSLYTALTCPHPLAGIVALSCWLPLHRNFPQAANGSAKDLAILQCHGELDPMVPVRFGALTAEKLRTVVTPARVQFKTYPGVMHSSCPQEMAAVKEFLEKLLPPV

Take `O=C(O)c1cccc(-c2ccc(-c3cn(C(=O)N4CCCCC4c4ccccc4)nn3)cc2)c1` (racemic): the inhibition entry in assay [1], in assay [2], in assay [3], in [4], in [5] and in [6] was “Active” throughout. Moreover, the inhibition entry in assay [10] was “Active”. The inhibition in assay [7] worked out at 6%; in assay [8] it was 100%; in assay [9], 36%.
